According to ChEMBL document CHEMBL4689842, “EUbOPEN Chemogenomics Library wave 1” (2021):
Values joined by “and” are separate entries in the source; they are usually repeats but may differ in a detail not shown here. Equal entries are not always repeated.

Test system: HEK-293T
Assay: Multiplex assay against HEK293T;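 as to Population Tubulin-Different-Phenotype (%): share of the cells with healthy nuclei that show this phenotype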
Type: toxicity, cell-based
Settings: human
Method in brief: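 Phenotypes for tubulin, mitochondrial mass and membrane permeability are expressed as per cents of healthy-nucleus cells. Cells were stained live at seeding with Hoechst33342, BioTracker Green Microtubule Cytoskeleton Dye, MitoTracker Red and Annexin V Alexa Fluor 680, then imaged after compound addition on a CQ1 microscope at 37°C and 5% CO2. Machine-learning gating in CellPathfinder separated Hoechst high-intensity objects from normal cells, divided normal cells by nuclear state (healthy, pyknosed, fragmented) and divided pyknosed cells into mitotic or apoptotic.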

[1] = 12 h, 1 µM, compound concentration 1 uM, replicate 1
[2] = 12 h, 1 µM, compound concentration 1 uM, replicate 2
[3] = 12 h, 10 µM, compound concentration 10 uM, replicate 1
[4] = 12 h, 10 µM, compound concentration 10 uM, replicate 2
[5] = 24 h, 1 µM, compound concentration 1 uM, replicate 1
[6] = 24 h, 1 µM, compound concentration 1 uM, replicate 2
[7] = 24 h, 10 µM, compound concentration 10 uM, replicate 1
[8] = 24 h, 10 µM, compound concentration 10 uM, replicate 2
[9] = 48 h, 10 µM, compound concentration 10 uM, replicate 1
[10] = 48 h, 10 µM, compound concentration 10 uM, replicate 2

## CCOC(=O)Nc1cc(-c2ccc(C)c(NS(C)(=O)=O)c2)nn2c(C)nnc12
[1]
  Population Apoptotic (%): 18%
  Population Fragmented Nuclei (%): 13%
  Population Healthy Nuclei (%): 68%
  Population Hoechst High Intensity Objects (%): 9%
  Population Membrane Permeable-Phenotype (%): 3%
  Population Mitochondria Different-Phenotype (%): 3%
  Population Mitotic Cells (%): 81%
  Population Normal (%): 90%
  Population Pyknosed Nuclei (%): 17%
  Population Tubulin-Different-Phenotype (%): 2%
  Total Cell Count: 561
[2]
  Population Apoptotic (%): 12%
  Population Fragmented Nuclei (%): 10%
  Population Healthy Nuclei (%): 87%
  Population Hoechst High Intensity Objects (%): 2%
  Population Membrane Permeable-Phenotype (%): 0%
  Population Mitochondria Different-Phenotype (%): 6%
  Population Mitotic Cells (%): 87%
  Population Normal (%): 97%
  Population Pyknosed Nuclei (%): 2%
  Population Tubulin-Different-Phenotype (%): 0%
  Total Cell Count: 1857
[3]
  Population Apoptotic (%): 44% and 28%
  Population Fragmented Nuclei (%): 19% and 8%
  Population Hoechst High Intensity Objects (%): 12% and 6%
  Population Membrane Permeable-Phenotype (%): 0% and 2%
  Population Mitotic Cells (%): 55% and 71%
  Population Normal (%): 88% and 93%
  Total Cell Count: 275 and 719
[4]
  Population Apoptotic (%): 4% and 3%
  Population Fragmented Nuclei (%): 16%
  Population Healthy Nuclei (%): 79% and 50%
  Population Hoechst High Intensity Objects (%): 3% and 4%
  Population Mitochondria Different-Phenotype (%): 6% and 8%
  Population Mitotic Cells (%): 95% and 96%
  Population Normal (%): 96% and 95%
  Population Tubulin-Different-Phenotype (%): 1%
[5]
  Population Apoptotic (%): 13%
  Population Fragmented Nuclei (%): 11%
  Population Healthy Nuclei (%): 78%
  Population Hoechst High Intensity Objects (%): 7%
  Population Membrane Permeable-Phenotype (%): 4%
  Population Mitochondria Different-Phenotype (%): 2%
  Population Mitotic Cells (%): 86%
  Population Normal (%): 92%
  Population Pyknosed Nuclei (%): 9%
  Population Tubulin-Different-Phenotype (%): 0%
  Total Cell Count: 702
[6]
  Population Apoptotic (%): 6%
  Population Fragmented Nuclei (%): 32%
  Population Healthy Nuclei (%): 65%
  Population Hoechst High Intensity Objects (%): 4%
  Population Membrane Permeable-Phenotype (%): 0%
  Population Mitochondria Different-Phenotype (%): 1%
  Population Mitotic Cells (%): 93%
  Population Normal (%): 95%
  Population Pyknosed Nuclei (%): 2%
  Total Cell Count: 3024
[7]
  Population Apoptotic (%): 42% and 17%
  Population Fragmented Nuclei (%): 16% and 17%
  Population Healthy Nuclei (%): 34% and 77%
  Population Hoechst High Intensity Objects (%): 9% and 6%
  Population Membrane Permeable-Phenotype (%): 1% and 6%
  Population Mitotic Cells (%): 57% and 82%
  Population Normal (%): 90% and 93%
  Population Tubulin-Different-Phenotype (%): 1% and 2%
[8]
  Population Healthy Nuclei (%): 68% and 53%
  Population Hoechst High Intensity Objects (%): 2% and 5%
  Population Mitochondria Different-Phenotype (%): 1%
  Population Mitotic Cells (%): 98% and 95%
  Population Normal (%): 97% and 94%
[9]
  Population Apoptotic (%): 38%
  Population Fragmented Nuclei (%): 19%
  Population Healthy Nuclei (%): 48%
  Population Hoechst High Intensity Objects (%): 11%
  Population Membrane Permeable-Phenotype (%): 1%
  Population Mitochondria Different-Phenotype (%): 4%
  Population Mitotic Cells (%): 61%
  Population Normal (%): 88%
  Population Pyknosed Nuclei (%): 32%
  Population Tubulin-Different-Phenotype (%): 1%
  Total Cell Count: 380
[10]
  Population Apoptotic (%): 4%
  Population Fragmented Nuclei (%): 9%
  Population Healthy Nuclei (%): 83%
  Population Hoechst High Intensity Objects (%): 2%
  Population Mitochondria Different-Phenotype (%): 0%
  Population Mitotic Cells (%): 95%
  Population Normal (%): 97%
  Population Pyknosed Nuclei (%): 7%
  Population Tubulin-Different-Phenotype (%): 0%
  Total Cell Count: 566

## C=CC(=O)Nc1cccc(Oc2nc(Nc3ccc(N4CCN(C)CC4)cc3OC)ncc2Cl)c1
[1]
  Population Apoptotic (%): 22%
  Population Fragmented Nuclei (%): 21%
  Population Healthy Nuclei (%): 27%
  Population Hoechst High Intensity Objects (%): 18%
  Population Membrane Permeable-Phenotype (%): 13%
  Population Mitochondria Different-Phenotype (%): 25%
  Population Mitotic Cells (%): 77%
  Population Normal (%): 81%
  Population Pyknosed Nuclei (%): 50%
  Population Tubulin-Different-Phenotype (%): 77%
  Total Cell Count: 425
[2]
  Population Apoptotic (%): 11%
  Population Fragmented Nuclei (%): 4%
  Population Healthy Nuclei (%): 70%
  Population Hoechst High Intensity Objects (%): 7%
  Population Membrane Permeable-Phenotype (%): 11%
  Population Mitochondria Different-Phenotype (%): 54%
  Population Mitotic Cells (%): 88%
  Population Normal (%): 92%
  Population Pyknosed Nuclei (%): 25%
  Population Tubulin-Different-Phenotype (%): 98%
  Total Cell Count: 1025
[3]
  Population Apoptotic (%): 16%
  Population Fragmented Nuclei (%): 10%
  Population Healthy Nuclei (%): 70%
  Population Hoechst High Intensity Objects (%): 12%
  Population Membrane Permeable-Phenotype (%): 3%
  Population Mitochondria Different-Phenotype (%): 8%
  Population Mitotic Cells (%): 83%
  Population Normal (%): 87%
  Population Pyknosed Nuclei (%): 18%
  Population Tubulin-Different-Phenotype (%): 18%
  Total Cell Count: 722
[4]
  Population Apoptotic (%): 8%
  Population Fragmented Nuclei (%): 7%
  Population Healthy Nuclei (%): 86%
  Population Hoechst High Intensity Objects (%): 3%
  Population Membrane Permeable-Phenotype (%): 4%
  Population Mitochondria Different-Phenotype (%): 15%
  Population Mitotic Cells (%): 91%
  Population Normal (%): 96%
  Population Pyknosed Nuclei (%): 6%
  Population Tubulin-Different-Phenotype (%): 16%
  Total Cell Count: 1384
[5]
  Population Apoptotic (%): 36%
  Population Fragmented Nuclei (%): 23%
  Population Healthy Nuclei (%): 33%
  Population Hoechst High Intensity Objects (%): 16%
  Population Membrane Permeable-Phenotype (%): 10%
  Population Mitochondria Different-Phenotype (%): 49%
  Population Mitotic Cells (%): 63%
  Population Normal (%): 83%
  Population Pyknosed Nuclei (%): 43%
  Population Tubulin-Different-Phenotype (%): 78%
  Total Cell Count: 379
[6]
  Population Apoptotic (%): 13%
  Population Fragmented Nuclei (%): 8%
  Population Healthy Nuclei (%): 76%
  Population Hoechst High Intensity Objects (%): 7%
  Population Mitochondria Different-Phenotype (%): 36%
  Population Mitotic Cells (%): 86%
  Population Normal (%): 92%
  Population Pyknosed Nuclei (%): 14%
  Population Tubulin-Different-Phenotype (%): 89%
  Total Cell Count: 1188
[7]
  Population Apoptotic (%): 8%
  Population Fragmented Nuclei (%): 11%
  Population Healthy Nuclei (%): 79%
  Population Hoechst High Intensity Objects (%): 8%
  Population Membrane Permeable-Phenotype (%): 11%
  Population Mitochondria Different-Phenotype (%): 5%
  Population Mitotic Cells (%): 92%
  Population Normal (%): 91%
  Population Pyknosed Nuclei (%): 8%
  Population Tubulin-Different-Phenotype (%): 23%
  Total Cell Count: 923
[8]
  Population Apoptotic (%): 2%
  Population Fragmented Nuclei (%): 18%
  Population Healthy Nuclei (%): 78%
  Population Hoechst High Intensity Objects (%): 2%
  Population Membrane Permeable-Phenotype (%): 7%
  Population Mitochondria Different-Phenotype (%): 2%
  Population Mitotic Cells (%): 97%
  Population Normal (%): 97%
  Population Pyknosed Nuclei (%): 3%
  Population Tubulin-Different-Phenotype (%): 12%
  Total Cell Count: 2281
